Measurements pooled from the literature.
Compare with care: the assays were run in different laboratories.
MAPK15: Mitogen-activated protein kinase 15 (MAPK15, Homo sapiens, UniProt Q8TD08)
CASP3: Caspase-3 (CASP3, Homo sapiens, UniProt P42574)
SMO D473H: Protein smoothened (SMO, Homo sapiens, UniProt Q99835, D473H)

| Structure (SMILES) | target | test | conditions | measurement | result |
| --- | --- | --- | --- | --- | --- |
| Nc1ncc(-c2nc(N3CCOCC3)nc(N3CCOCC3)n2)c(C(F)F)n1 | Calcium/calmodulin-dependent protein kinase type IV (CAMK4, Homo sapiens, UniProt Q16566) | binding, competition with immobilised ligand | 10 µM | remaining binding | 66% |
| Cc1nn(C)cc1-c1nc2c(N3CCN(Cc4ccc(Cl)cc4)CC3)c(Cl)cnc2[nH]1 | MAPK15 | binding, competition with immobilised ligand | 1 µM | remaining binding | 8.2% |
| CC1=C2C[C@H]3[C@@H](CC=C4C[C@@H](O)CC[C@@]43C)[C@@H]2CC[C@]12O[C@@H]1C[C@H](C)CN[C@H]1[C@H]2C | Protein smoothened (SMO, Homo sapiens, UniProt Q99835) | GTPγS binding, agonist, radiometric | cell membranes | Emax | -99.2% |
| Cc1ncc(C)n2nc(/C=C/c3nc(N4CCCC4)cc(N4CCOCC4)n3)nc12 | CASP3 | enzyme activity, inhibitor | 10 µM | inhibition | 0% |
| Cc1cnc(-c2cc(N3CCN(C(=O)CCS(C)(=O)=O)CC3)ncc2Cl)c(C)c1 | SMO D473H | GTPγS binding, agonist, radiometric | cell membranes | Emax | -76.3% |
| C#Cc1n[nH]c2c(-c3cn(C(C)c4ccccn4)c(=O)[nH]c3=O)cc(F)cc12 (centres unmarked) | AP2-associated protein kinase 1 (AAK1, Homo sapiens, UniProt Q2M2I8) | enzyme activity, inhibitor | 1 µM | inhibition | 4.8% |
| CCN(CC)CCCC[C@H](NC(=O)[C@H](CC(C)C)NC(=O)[C@H](C)NC(=O)[C@H](Cc1ccccc1)NC(=O)c1ccc(C(C)(C)C)cc1)C(=O)N[C@@H](CO)C(=O)OC | Histone-lysine N-methyltransferase 2A (KMT2A, Homo sapiens, UniProt Q03164) | thermal stability, DSF | 25 µM | ΔTm | 0.04 °C |
| O=C(Nc1cccnn1)N1CCN([C@@H]2CCOc3cc(C(F)(F)F)ccc32)CC1 | Peroxisome proliferator-activated receptor gamma (PPARG, Homo sapiens, UniProt P37231) | cell-free assay | 20 µM | inhibition | 18% |
| COc1ncccc1-c1cnn2ccc(N3CCN(C(=O)OC(C)C)CC3)nc12 | MAPK15 | binding, competition with immobilised ligand | 1 µM | remaining binding | 78% |
| COc1cc(C(=O)NC(N)=Nc2ccc(C)c(NC(=O)c3ccc(-c4ccccc4)cc3)c2)cc(OC)c1OC | SMO D473H | GTPγS binding, agonist, radiometric | cell membranes | Emax | -115% |
| CC(=O)N[C@@H](CC(=O)O)C(=O)N[C@@H](CC(N)=O)C(=O)N[C@@H](CC(C)C)C(=O)N[C@H](C=O)CC(=O)O | CASP3 | enzyme activity, inhibitor | 1 nM | inhibition | 10% |
